Experimental data published in ChEMBL document CHEMBL1152293, “Discovery of novel, potent and bioavailable proline-urea based macrocyclic HCV NS3/4A protease inhibitors” (Bioorg Med Chem Lett, 2008).
Blank lines part the entries; values can stand above or below the compound they belong to.

Tests used:
[1] = Inhibition of full length HCV NS3/4A protease; parameters: species or system Hepacivirus hominis
Hepatitis C virus = assay: Antiviral activity against HCV infected in human Huh7 cells after 48 hrs by luciferase based replicon assay; type: functional, organism-based, Hepacivirus hominis; conditions: Huh-7, 48 h
[2] = Clearance in Sprague-Dawley rat at 2 mg/kg, iv; type: ADME, organism-based; parameters: dose 2 mg/kg, route intravenous; conditions: in vivo
How it was run: (§1)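 Male Sprague–Dawley rats (n = 2 per route) received a single intravenous dose of 2 mg/kg or an oral dose of 10 mg/kg in 50% PEG-400 in water. Plasma levels were averaged, and PK parameters were calculated. Bioavailability was derived from the iv and oral arms.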

[3] = Volume of distribution in Sprague-Dawley rat at 2 mg/kg, iv; type: ADME, organism-based; parameters: dose 2 mg/kg, route intravenous; conditions: in vivo; how it was run: as §1
[4] = AUC in Sprague-Dawley rat at 2 mg/kg, iv; type: ADME, organism-based; parameters: dose 2 mg/kg, route intravenous; conditions: plasma; how it was run: as §1
[5] = AUC in Sprague-Dawley rat at 10 mg/kg, po; type: ADME, organism-based; parameters: dose 10 mg/kg, route oral; conditions: plasma; how it was run: as §1
[6] = Cmax in Sprague-Dawley rat at 10 mg/kg, po; type: ADME, organism-based; parameters: dose 10 mg/kg, route oral; conditions: in vivo; how it was run: as §1
[7] = Tmax in Sprague-Dawley rat at 10 mg/kg, po; type: ADME, organism-based; parameters: dose 10 mg/kg, route oral; conditions: in vivo; how it was run: as §1
[8] = Half life in Sprague-Dawley rat at 10 mg/kg, po; type: ADME, organism-based; parameters: dose 10 mg/kg, route oral; conditions: in vivo; how it was run: as §1
[9] = Oral bioavailability in Sprague-Dawley rat at 10 mg/kg; type: ADME, organism-based; conditions: in vivo; how it was run: as §1
[10] = Apparent permeability across apical to basolateral side in human Caco-2 cells; type: ADME, cell-based
[11] = Metabolic stability in rat liver microsomes at 5 uM after 15 mins; type: ADME, Microsome
How it was run: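 Rat liver microsomes at 1 mg protein/mL were incubated with 5 μM test compound at 37 °C for 15 min. Stability is expressed as % of compound metabolized.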

[12] = Bioavailability in Sprague-Dawley rat at 2 mg/kg, iv and 10 mg/kg, po; type: ADME, organism-based; conditions: in vivo; how it was run: as §1
[13] = Ratio of drug level in liver to plasma of Sprague-Dawley rat at 10 mg/kg, po after 6 hrs
[14] = Ratio of drug level in liver to plasma of Sprague-Dawley rat at 10 mg/kg, po after 8 hrs
[15] = Cytotoxicity against human HuH7 cells; type: cell-based, Huh-7
[16] = Selectivity index, ratio of CC50 for human Huh7 cells to EC50 for HCV; parameters: species or system Huh-7

Ki ([1]; read-out: Ki): 1.5 nM | EC50 (Hepatitis C virus): 14 nM
Structure (SMILES): COc1ccc2c(O[C@@H]3C[C@H]4C(=O)N[C@]5(C(=O)NS(=O)(=O)C6CC6)C[C@H]5/C=C\CCCCNC(=O)N4C3)cc(-c3ccccc3)nc2c1

Ki ([1]; read-out: Ki): 0.2 nM | EC50 (Hepatitis C virus): 6.8 nM | bioavailability [12]: 11%
Structure (SMILES): COc1ccc2c(O[C@@H]3C[C@H]4C(=O)N[C@]5(C(=O)NS(=O)(=O)C6(C)CC6)C[C@H]5/C=C\CCCCCNC(=O)N4C3)cc(-c3nc(C(C)C)cs3)nc2c1C

Ki ([1]; read-out: Ki): 0.5 nM | EC50 (Hepatitis C virus): 5 nM | clearance [2]: 15.7 mL/min/kg | Vd [3]: 1.6 L/kg | AUC [4]: 3 µM·h | AUC [5]: 0.19 µM·h | Cmax [6]: 26 nM | Tmax [7]: 2 h | half-life [8]: 3.8 h | bioavailability [9]: 1.3% | Papp A→B [10]: 3 ×10⁻⁶ cm/s | liver/plasma ratio at 6 h [13]: 9.5
Structure (SMILES): COc1ccc2c(O[C@@H]3C[C@H]4C(=O)N[C@]5(C(=O)NS(=O)(=O)C6CC6)C[C@H]5/C=C\CCCCNC(=O)N4C3)cc(-c3nc(C(C)C)cs3)nc2c1

Ki ([1]; read-out: Ki): 10 nM | EC50 (Hepatitis C virus): 4500 nM
Structure (SMILES): COc1ccc2c(O[C@@H]3C[C@H]4C(=O)N[C@]5(C(=O)NS(=O)(=O)C6CC6)C[C@H]5/C=C\CCCCCN(C)C(=O)N4C3)cc(-c3ccccc3)nc2c1

Ki ([1]; read-out: Ki): 0.45 nM | EC50 (Hepatitis C virus): 26 nM | clearance [2]: 27.5 mL/min/kg | Vd [3]: 4.5 L/kg | AUC [4]: 1.65 µM·h | AUC [5]: 3.12 µM·h | Cmax [6]: 730 nM | Tmax [7]: 1.25 h | half-life [8]: 2.55 h | bioavailability [9]: 37% | liver/plasma ratio at 8 h [14]: 12
Structure (SMILES): COc1ccc2c(O[C@@H]3C[C@H]4C(=O)N[C@]5(C(=O)NS(=O)(=O)C6CC6)C[C@H]5/C=C\CCCCN(C)C(=O)N4C3)cc(-c3nc(C(C)C)cs3)nc2c1

EC50 (Hepatitis C virus): 98 nM
Structure (SMILES): COc1ccc2c(O[C@@H]3C[C@H]4C(=O)N[C@]5(C(=O)NS(=O)(=O)C6CC6)C[C@H]5/C=C\CCCCCNC(=O)N4C3)cc(-c3cscn3)nc2c1

Ki ([1]; read-out: Ki): 0.1 nM | EC50 (Hepatitis C virus): 4.5 nM | clearance [2]: 9.83 mL/min/kg | Cmax [6]: 1710 nM | bioavailability [9]: 54% | Papp A→B [10]: 30 ×10⁻⁶ cm/s | metabolized at 0.25 h, 5 µM [11]: 89% | bioavailability [12]: 54% | liver/plasma ratio at 6 h [13]: 105
Structure (SMILES): COc1ccc2c(O[C@@H]3C[C@H]4C(=O)N[C@]5(C(=O)NS(=O)(=O)C6(C)CC6)C[C@H]5/C=C\CCCCCNC(=O)N4C3)cc(-c3nc(C(C)C)cs3)nc2c1
CC50 ([15]; Huh-7 cells): > 50000 nM | Activity ([15]; huh-7): Non-toxic | Selectivity Index [16]: >10000

Ki ([1]; read-out: Ki): 2.4 nM | EC50 (Hepatitis C virus): 460 nM
Structure (SMILES): COc1ccc2c(O[C@@H]3C[C@H]4C(=O)N[C@]5(C(=O)NS(=O)(=O)C6CC6)C[C@H]5/C=C\CCCCCOC(=O)N4C3)cc(-c3ccccc3)nc2c1

Ki ([1]; read-out: Ki): 0.4 nM | EC50 (Hepatitis C virus): 44 nM
Structure (SMILES): COc1ccc2c(O[C@@H]3C[C@H]4C(=O)N[C@]5(C(=O)NS(=O)(=O)C6CC6)C[C@H]5/C=C\CCCCN(C)C(=O)N4C3)cc(-c3ccccc3)nc2c1

EC50 (Hepatitis C virus): > 10000 nM
Structure (SMILES): COc1ccc2c(O[C@@H]3C[C@H]4C(=O)N[C@]5(C(=O)O)C[C@H]5/C=C\CCCCCN(NC(=O)OC(C)(C)C)C(=O)N4C3)cc(-c3ccccc3)nc2c1
Ki [1]: 600 nM

Ki ([1]; read-out: Ki): 12 nM | EC50 (Hepatitis C virus): 700 nM
Structure (SMILES): COc1ccc2c(O[C@@H]3C[C@H]4C(=O)N[C@]5(C(=O)NS(=O)(=O)C6CC6)C[C@H]5/C=C\CCCCCN(C)C(=O)N4C3)cc(-c3nc(C(C)C)cs3)nc2c1

The remaining lines, values behind:

Structure (SMILES): COc1ccc2c(O[C@@H]3C[C@H]4C(=O)N[C@]5(C(=O)NS(=O)(=O)C6CC6)C[C@H]5/C=C\CCCCCNC(=O)N4C3)cc(-c3nc(C(C)C)cs3)nc2c1
Ki ([1]; read-out: Ki): 0.2 nM | EC50 (Hepatitis C virus): 5 nM | clearance [2]: 9.17 mL/min/kg | Vd [3]: 1.46 L/kg | AUC [4]: 7.09 µM·h | AUC [5]: 6.97 µM·h | Cmax [6]: 950 nM | Tmax [7]: 1.25 h | half-life [8]: 5.4 h | bioavailability [9]: 20% | Papp A→B [10]: 10 ×10⁻⁶ cm/s | metabolized at 0.25 h, 5 µM [11]: 93% | bioavailability [12]: 20% | liver/plasma ratio at 6 h [13]: 29

Structure (SMILES): COc1ccc2c(O[C@@H]3C[C@H]4C(=O)N[C@]5(C(=O)O)C[C@H]5/C=C\CCCCC[C@H](NC(=O)OC(C)(C)C)C(=O)N4C3)cc(-c3ccccc3)nc2c1
Ki [1]: 11 nM | EC50 (Hepatitis C virus): 77 nM

Structure (SMILES): COc1ccc2c(O[C@@H]3C[C@H]4C(=O)N[C@]5(C(=O)NS(=O)(=O)C6CC6)C[C@H]5/C=C\CCCCCNC(=O)N4C3)cc(-c3nccs3)nc2c1
Ki ([1]; read-out: Ki): 0.3 nM | EC50 (Hepatitis C virus): 11 nM | Papp A→B [10]: 0.4 ×10⁻⁶ cm/s

Structure (SMILES): COc1ccc2c(O[C@@H]3C[C@H]4C(=O)N[C@]5(C(=O)NS(=O)(=O)C6(C)CC6)C[C@H]5/C=C\CCCCCNC(=O)N4C3)cc(-c3nc(C(C)C)cs3)nc2c1Cl
Ki ([1]; read-out: Ki): 0.1 nM | EC50 (Hepatitis C virus): 4 nM | Papp A→B [10]: 29 ×10⁻⁶ cm/s | metabolized at 0.25 h, 5 µM [11]: 21%

Structure (SMILES): COc1ccc2c(O[C@@H]3C[C@H]4C(=O)N[C@]5(C(=O)NS(=O)(=O)C6CC6)C[C@H]5/C=C\CCCCCNC(=O)N4C3)cc(-c3nc(C(C)C)cs3)nc2c1C
Ki ([1]; read-out: Ki): 0.05 nM | EC50 (Hepatitis C virus): 1.7 nM | metabolized at 0.25 h, 5 µM [11]: 23%

Structure (SMILES): COc1ccc2c(O[C@@H]3C[C@H]4C(=O)N[C@]5(C(=O)NS(=O)(=O)C6CC6)C[C@H]5/C=C\CCCCOC(=O)N4C3)cc(-c3ccccc3)nc2c1
Ki ([1]; read-out: Ki): 0.35 nM | EC50 (Hepatitis C virus): 62 nM

Structure (SMILES): COc1ccc2c(O[C@@H]3C[C@H]4C(=O)N[C@]5(C(=O)NS(=O)(=O)C6CC6)C[C@H]5/C=C\CCCCCNC(=O)N4C3)cc(-c3ccccc3)nc2c1
Ki ([1]; read-out: Ki): 0.24 nM | EC50 (Hepatitis C virus): 15 nM

Structure (SMILES): COc1ccc2c(O[C@@H]3C[C@H]4C(=O)N[C@]5(C(=O)O)C[C@H]5/C=C\CCCCCN(C)C(=O)N4C3)cc(-c3ccccc3)nc2c1
Ki [1]: 10 nM | EC50 (Hepatitis C virus): 4500 nM

Structure (SMILES): COc1ccc2c(O[C@@H]3C[C@H]4C(=O)N[C@]5(C(=O)NS(=O)(=O)C6CC6)C[C@H]5/C=C\CCCCCNC(=O)N4C3)cc(-c3nc(C(C)C)cs3)nc2c1Cl
Ki ([1]; read-out: Ki): 0.1 nM | EC50 (Hepatitis C virus): 2.2 nM | Papp A→B [10]: 22 ×10⁻⁶ cm/s | metabolized at 0.25 h, 5 µM [11]: 45%
